Assay [1] concerns the target T1, Toll-like receptor 8 (Homo sapiens) (UniProt Q9NR97).
T1 sequence (whole entry): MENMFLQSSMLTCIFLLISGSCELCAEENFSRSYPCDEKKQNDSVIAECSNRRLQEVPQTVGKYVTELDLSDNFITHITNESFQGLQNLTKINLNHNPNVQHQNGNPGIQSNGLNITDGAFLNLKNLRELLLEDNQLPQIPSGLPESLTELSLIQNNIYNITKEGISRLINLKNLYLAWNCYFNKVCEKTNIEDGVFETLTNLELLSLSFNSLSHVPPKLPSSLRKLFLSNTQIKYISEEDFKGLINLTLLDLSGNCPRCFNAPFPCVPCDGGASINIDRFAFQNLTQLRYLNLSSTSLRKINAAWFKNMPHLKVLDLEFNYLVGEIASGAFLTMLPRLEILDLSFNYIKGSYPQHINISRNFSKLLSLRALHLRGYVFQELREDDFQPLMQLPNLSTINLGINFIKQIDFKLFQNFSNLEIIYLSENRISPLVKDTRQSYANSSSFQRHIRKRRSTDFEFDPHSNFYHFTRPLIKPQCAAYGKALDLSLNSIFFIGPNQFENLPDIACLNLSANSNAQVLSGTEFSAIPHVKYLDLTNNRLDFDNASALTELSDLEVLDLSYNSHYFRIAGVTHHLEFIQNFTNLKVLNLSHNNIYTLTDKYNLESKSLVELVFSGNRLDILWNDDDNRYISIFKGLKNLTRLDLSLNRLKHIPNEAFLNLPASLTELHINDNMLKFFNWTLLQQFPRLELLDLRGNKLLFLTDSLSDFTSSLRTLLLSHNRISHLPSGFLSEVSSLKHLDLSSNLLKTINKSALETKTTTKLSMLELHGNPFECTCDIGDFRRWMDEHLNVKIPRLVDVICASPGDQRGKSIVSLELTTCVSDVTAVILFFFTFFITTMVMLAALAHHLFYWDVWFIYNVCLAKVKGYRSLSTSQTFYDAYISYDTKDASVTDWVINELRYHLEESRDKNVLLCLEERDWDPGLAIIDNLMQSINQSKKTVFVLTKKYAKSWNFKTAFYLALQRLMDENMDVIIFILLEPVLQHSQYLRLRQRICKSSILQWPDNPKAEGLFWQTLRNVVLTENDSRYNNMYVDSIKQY
The assay can be described thus: Agonist activity at TLR8 in human PBMC assessed as induction of myeloid dendritic cell maturation by measuring MHC-1 level at 0.1 uM after 6 hrs by flow cytometry. The class given is cell-based. The essentials: (§1)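 hPBMCs stimulated 6 h at a single 0.1 μM dose; HLA-DR, MHC-I, CD80 and CD86 on mDCs and pDCs measured by flow cytometry, expressed as fold change versus unstimulated cells. Mean ± SD of three independent experiments in three different donors.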

For assay [2], the target named is T1, Toll-like receptor 8 (Homo sapiens). In words: Agonist activity at TLR8 in human PBMC assessed as induction of myeloid dendritic cell maturation by measuring HLA-DR level at 0.1 uM after 6 hrs by flow cytometry. The class given is cell-based. The essentials:
as §1

The source made the active and inactive calls. No cut-off for these calls is given here.

For `Nc1nc(OCCCCO)nc2c1[nH]c(=O)n2CC1CCNCC1`, the outcome in assay [1] and in assay [2] was inactive.

Source of the values: ChEMBL document CHEMBL4627265, “Optimization of 8-oxoadenines with toll-like-receptor 7 and 8 activity” (Bioorg Med Chem Lett, 2020).
